Measurements collected from several papers.
Protocols differ between the studies behind these lines.
Effect on: cell growth or viability

SMILES | cell line | technique | concentration | time | quantity | result
CC(C)(C)c1cnc(CSc2cnc(NC(=O)C3CCN(CCCCCCCCSc4cccc5c4C(=O)N(C4CCC(=O)NC4=O)C5=O)CC3)s2)o1 (stereo not shown) | HH | CCK-8 | 10 nM |  | viability | 98.2%
CNc1ncc2c(/C=C/C(=O)N3CCC(OC)CC3)nn(Cc3ccc(C)cc3)c2n1 | OE33 | resazurin |  | 5 days | EC50 | 2.49 µM
CC(=NNC(=O)c1ccccc1)c1ccc(Nc2nnc(-c3ccc(Cl)cc3)c3ccccc23)cc1 | HepG2 | MTT | 2.5 µM |  | cell death | 95.8%
CNc1ncc2c(/C=C/C(=O)N3CCC(OC)CC3)nn(Cc3ccccc3)c2n1 | OE33 | resazurin |  | 5 days | EC50 | 7.49 µM
S=C(Nc1ccccc1)Nc1ccc(Oc2nnc(-c3ccc(Cl)cc3)c3ccccc23)cc1 | HepG2 | MTT | 10 µM | 24 h | viability | 2.77%
CC(C)(C)c1cnc(CSc2cnc(NC(=O)C3CCN(CCCCCSc4cccc5c4CN(C4CCC(=O)NC4=O)C5=O)CC3)s2)o1 (stereo not shown) | HH | CCK-8 | 0.2 µM |  | viability | 0%
CC(=NNC(N)=S)c1ccc(Nc2nnc(-c3ccc(Cl)cc3)c3ccccc23)cc1 | HepG2 | MTT | 78 nM | 24 h | viability | 95.6%
CC(C)(C)c1cnc(CSc2cnc(NC(=O)C3CCN(C(=O)CCCSc4cccc5c4C(=O)N(C4CCC(=O)NC4=O)C5=O)CC3)s2)o1 (stereo not shown) | HH | CCK-8 | 1 nM |  | viability | 98.1%
Nc1ncnc2c1c(/C=C/C(=O)N1CCCCC1)nn2CC1CCCC1 | OE33 | resazurin |  | 5 days | EC50 | > 30 µM
CC(C)(C)c1cnc(CSc2cnc(NC(=O)C3CCN(CCCCCCCCSc4cccc5c4CN(C4CCC(=O)NC4=O)C5=O)CC3)s2)o1 (stereo not shown) | HH | CCK-8 | 50 nM |  | viability | 90.8%
C=CC(=O)NC1CCN(c2ncc3ncnc(Nc4ccc(Oc5ccc6c(c5)ncn6C)c(C)c4)c3n2)CC1 | PANC-03-27 |  |  |  | EC50 | 0.0333 µM
O=C(Nc1ccc(Oc2nnc(-c3ccc(Cl)cc3)c3ccccc23)cc1)c1ccccc1 | HepG2 | MTT | 0.156 µM |  | cell death | 45.6%
CNc1ncc2c(/C=C/C(=O)N3CCC(OC)CC3)nn(CCC(C)C)c2n1 | OE33 | resazurin |  | 5 days | EC50 | 19.7 µM
